# Rows were chosen to be rich in hits. Some 1.8% of all compounds tested hit in one or more screens of this group.
# CHRM5 agonist: human M5 muscarinic receptor agonists, primary screen, CHO-K1 cells, Fluo-8 calcium fluorescence. CHO-K1 hM5 cells; 0% DMSO wells, 100% maximal acetylcholine response. activation, % at 3 µM. actives 0.19% (n = 360,000). AID 624037, 2012;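 active means activation above the run's mean over test compounds plus 3 SD, cut at about 23% in these data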;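 further: signal is peak over basal fluorescence ratio across the kinetic read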
# CHRM4 antagonist: human M4 muscarinic receptor antagonists, primary screen, CHO cells, Fluo-8 calcium fluorescence; Muscarinic acetylcholine receptor M4 (Homo sapiens), P08173; CHO-hM4 cells, ACh EC80; inhibition, % at 3 µM; actives 0.73% (n = 360,000); AID 624125, 2012;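 active means inhibition above its plate's cutoff, the mean inhibition of sample wells plus 3 SD, cut at about 27% in these data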;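 further: 0% = acetylcholine EC80 with DMSO and 100% = DMSO without agonist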
# Target sequence (P08173 whole entry, looked up): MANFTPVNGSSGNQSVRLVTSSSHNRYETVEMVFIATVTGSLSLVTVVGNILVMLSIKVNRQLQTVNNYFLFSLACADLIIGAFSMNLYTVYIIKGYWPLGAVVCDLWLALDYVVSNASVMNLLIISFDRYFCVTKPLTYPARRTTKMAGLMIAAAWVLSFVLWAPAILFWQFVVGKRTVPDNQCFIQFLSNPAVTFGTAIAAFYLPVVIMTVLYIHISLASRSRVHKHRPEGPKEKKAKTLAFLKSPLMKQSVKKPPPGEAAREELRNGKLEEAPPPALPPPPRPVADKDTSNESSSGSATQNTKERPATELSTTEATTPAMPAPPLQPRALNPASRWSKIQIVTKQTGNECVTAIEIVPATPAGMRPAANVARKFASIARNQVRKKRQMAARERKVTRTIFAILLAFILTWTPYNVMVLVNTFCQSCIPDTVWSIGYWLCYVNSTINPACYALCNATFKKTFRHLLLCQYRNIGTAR
# CHRM4 PAM: human M4 muscarinic receptor positive allosteric modulators, primary screen, CHO-K1 cells, Fluo-8 calcium fluorescence; CHO-K1 hM4/Gqi5, ACh EC20; 0% = ACh EC20, 100% = maximal ACh; activation, % at 3 µM; actives 0.4% (n = 360,000);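 active means activation above its plate's cutoff, the mean activation of sample wells plus 3 SD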
# M5 PAM: human M5 muscarinic receptor positive allosteric modulators, primary screen, CHO-K1 cells, Fluo-8 calcium fluorescence | Muscarinic acetylcholine receptor M5 (Homo sapiens), P08912 | CHO-K1 hM5, ACh EC20 PAM; 0% = ACh EC20, 100% = ACh EC100 | activation, % at 3 µM | actives 0.3% (n = 360,000) | AID 624038, 2012;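 active means activation above the run cutoff, the mean activation of all test compounds plus 3 SD, cut at about 18% in these data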
#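 Assay system: CHO-K1 hM5 cells. Also added: acetylcholine at EC20 concentration, added after compound. Dosing: 3 µM, single dose. Times: compound preincubation 140 s before EC20 acetylcholine addition. Signal: Fluo-8 calcium fluorescence. Measure: % activation relative to EC20 and EC100 ACh responses. Repeats: singlicate, one well per test compound.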
# M4 ag: human M4 muscarinic receptor agonists, primary screen, CHO-K1 cells, Fluo-8 calcium fluorescence | Muscarinic acetylcholine receptor M4 (Homo sapiens), P08173 | CHO-K1 hM4/Gqi5; vehicle 0%, full acetylcholine response 100% | activation, % at 3 µM | actives 0.14% (n = 360,000) | AID 624127, 2012;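 active means activation above the run mean over all test wells plus 3 SD, cut at about 32% in these data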;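 further: peak over basal fluorescence ratio per well then scaled between controls; 0% = DMSO wells and 100% = acetylcholine at EC100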
# CHRM5 antagonist: human M5 muscarinic receptor antagonists, primary screen, CHO cells, Fluo-8 calcium fluorescence. Muscarinic acetylcholine receptor M5 (Homo sapiens), P08912. CHO-hM5 cells, ACh EC80. actives 0.59% (n = 360,000). inhibition, % at 3 µM;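 active means inhibition above a per-plate cutoff, the mean of that plate's test compounds plus 3 SD, cut at about 27% in these data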;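 further: 0% = acetylcholine EC80 with DMSO and 100% = DMSO without agonist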
# * = called active by the depositor.
SMILES,CHRM5 agonist,CHRM4 antagonist,CHRM4 PAM,M5 PAM,M4 ag,CHRM5 antagonist
Clc1ccc(OCCn2ccnc2)c(Br)c1,-12,1,0,27*,0,8
O=C(O)c1cccc(Nc2nc(Nc3ccccc3)nc(N3CCCC3)n2)c1,-1,-6,25*,12,0,-4
S=C1NCC(c2ccccc2)S1 (stereo not drawn),-5,-16,13,18*,1,4
COC(=O)c1ccccc1NC(=O)CSc1nc(C)cc(C)n1,4,-8,-3,12,1,-18
COc1ccc(/C=N/NC(=O)CNC(=O)C2COc3ccccc3O2)cc1OC (stereo not drawn),-1,-4,-2,0,4,-10
CC(Sc1nnc(C2CC2)n1-c1ccccc1)C(=O)N1CCNC1=O (stereo not drawn),3,-11,23*,-4,0,3
COc1ccc(C(CCNCc2ccc(OC(C)C)cc2)C(C)C)cc1 (stereo not drawn),-2,23,-19,-23,27,13
CCCNC(=O)C12CCC(C)(c3nc4cc(C)c(C)cc4nc31)C2(C)C (stereo not drawn),13,-26,23*,25*,-1,-3
OCC1OC(n2cnc3c(N4CCCCC4)ncnc32)C(O)C1O (stereo not drawn),5,-2,1,3,1,-10
CCCN(CCC)C(=O)c1ccc2c(c1)S(=O)(=O)c1ccccc1C2=O,-6,2,0,-9,3,30*
CN1CCC2(CC1)N=C(c1ccc(F)cc1)C(=S)N2C(=O)c1ccc(C(C)(C)C)cc1,-10,5,-2,-21,2,33*
CCNS(=O)(=O)c1ccc(CCC(=O)N2CCN(c3ccccc3)CC2)cc1,-2,6,-3,5,1,6
C[C@H]1CN([C@@H](C)CO)C(=O)CCCn2nncc2CO[C@@H]1CN(C)S(=O)(=O)c1ccc(-n2cccn2)cc1,0,0,2,-3,1,-3
CC1(C(=O)NS(=O)(=O)c2ccc(Cl)cc2)CCN1C(=O)c1ccccc1CCc1ccccc1 (stereo not drawn),-1,2,0,-2,-1,6
O=C(CN1CCCC1)NC(=O)NC1CCCC1,0,1,-1,7,0,-2
C[C@H](CO)N1C[C@H](C)[C@H](CN(C)C(=O)Nc2ccnc(N3CCOCC3)c2)OCc2cnnn2CCCC1=O,0,5,-6,-2,1,0
COc1ccc(C(C#N)=Cc2ccc(N(C)CCC#N)cc2)cc1,3,11,-7,-16,5,28*
COc1ccc2cc1Oc1ccc(cc1)C[C@H]1c3cc(c(OC)cc3CCN1C)Oc1c(OC)c(OC)cc3c1[C@H](C2)N(C)CC3,0,78*,-17,-9,6,3
CC(=O)Nc1ccc(S(=O)(=O)NCc2ccc(C(=O)NCCN(C)Cc3ccccc3)cc2)cc1,-1,-7,1,-4,0,10
CCN(CC)Cc1ccccc1Sc1ccccc1,-9,53*,-17,-18,0,99*
CC1CN(C)C(C)c2c1oc1ccc(N)cc21 (stereo not drawn),-1,-10,5,20*,1,-3
Cc1ccccc1-c1cnc2c(c1)C(=O)N([C@@H](C)CO)C[C@@H](C)[C@H](CN(C)Cc1ccccc1F)O2,-1,-8,-1,2,-1,-1
Cc1ccc(C(=O)Nc2nc(C(N)Cc3ccc(C(F)(F)F)cc3)cs2)cc1 (stereo not drawn),6,8,-5,5,36*,10
COc1cccc(NC(=O)Nc2ccc3nc(C)c(C)nc3c2)c1,0,-2,3,1,9,-1
COC(=O)c1ccccc1-c1cn(C)c2ccccc2c1=O,-5,-7,-3,-2,0,2
SMILES,CHRM5 agonist,CHRM4 antagonist,CHRM4 PAM,M5 PAM,M4 ag,CHRM5 antagonist
O=C(Nc1ccc(Br)cc1)c1ccc(F)c(S(=O)(=O)NCc2cccs2)c1,9,24,-10,-18,12,38*
CC(CN(C)C)CN1c2ccccc2Sc2ccccc21 (stereo not drawn),1,82*,-18,-19,9,98*
Cc1cccc(C)c1NC(=O)[C@@]1(CC(=O)O)CC(/C=C/c2ccccc2)=NO1,-4,-23,14*,1,3,-4
COc1cccc(-c2sc3ccccc3c2-c2ccc(OCCN3CCCCC3)cc2)c1,-5,34*,9,-1,5,15
CC1CCN(CC[C@H]2CCCN2S(=O)(=O)c2cccc(O)c2)CC1,-1,51*,-16,-9,1,1
CCS(=O)(=O)N1Cc2ccccc2CC1C(=O)N(C)CC(=O)Nc1cccc(F)c1 (stereo not drawn),0,1,-2,-1,0,2
O=C(N/N=C/c1cn(-c2cccs2)nc1-c1ccccc1)c1ccccc1Br,2,10,-5,-6,4,-6
FC(F)(F)c1nc2ccccc2[nH]1,0,10,15*,4,0,11
Oc1ccc(Cl)cc1C=Nc1ccc2c3c(cccc13)CC2,53*,36*,-25,-14,71*,35*
COc1ccc(C(C)=O)cc1COC(=O)c1cc(=O)c2ccccc2o1,-4,-3,3,4,6,3
COc1cc(/C=N/NC(=O)C2=NNC(=O)C2C)ccc1O (stereo not drawn),-1,-4,-1,-3,1,6
O=C(NCCOc1ccccc1)C1CCC(=O)N(CCCN2CCCC2=O)C1 (stereo not drawn),-3,-8,2,-3,1,-4
COc1ccccc1CNC(=O)Nc1nc(C(N)C(C)C)cs1 (stereo not drawn),1,3,2,-2,1,0
C[C@@H]1CN([C@H](C)CO)C(=O)c2c(c3ccccc3n2C)-c2ccccc2CO[C@H]1CN(C)C(=O)NC1CCCCC1,-1,-9,0,-5,2,3
CC(C)Oc1ccc(N2CC(C(=O)Nc3ccccc3C(=O)NC3CC3)CC2=O)cc1 (stereo not drawn),3,-14,-3,-5,2,5
O=C(C[C@H]1C=C[C@@H](NC(=O)Cc2cccnc2)[C@@H](CO)O1)NCc1ccc2c(c1)OCO2,2,-5,0,5,1,-15
O=C(c1ccc(C(F)(F)F)cc1)C1CCCN(C(=O)CCN2CCCO2)C1 (stereo not drawn),-1,6,-3,7,0,-2
O=C(NCC1CCCO1)NC1(C(F)(F)F)Oc2ccccc2O1 (stereo not drawn),-12,3,4,35*,0,-2
CCN(CC)CCNC(=O)c1ccc(NC(=O)c2ccc(Cl)c(S(=O)(=O)N3CCCCCC3)c2)cc1,-19,70*,-46,-33,1,79*

# Compound activity (PubChem)
